# Experimental data published in ChEMBL document CHEMBL3860041, “Synthesis, biological evaluation and molecular modeling study of some new methoxylated 2-benzylthio-quinazoline-4(3H)-ones as nonclassical antifolates” (Bioorg Med Chem Lett, 2016).
# Tests used:
# [1] = Growth inhibition of human MALME-3M cells at 10 uM after 48 hrs by SRB assay relative to control; assay type: functional; settings: read-out: GI
# Procedure, shortened: (§1)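 NCI 60-cell-line panel, nine tumor subpanels; compounds tested at a single dose of 10 μM in the primary screen.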
# [2] = Growth inhibition of human CNS cancer cells after 48 hrs by SRB assay; assay type: functional; settings: Cancer cell lines
# Procedure, shortened: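 Five-log dose range against NCI tumor cell lines, monitoring GI50, TGI and LC50 for each cell line; MG-MID values derived across the panel; 5-fluorouracil positive control.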
# [3] = Growth inhibition of human HCT15 cells at 10 uM after 48 hrs by SRB assay relative to control; assay type: functional; settings: HCT-15, 48 h, read-out: GI; procedure, shortened: as §1
# Leukemia cell = assay: Potency index, ratio of 5-fluorouracil GI50 to compound GI50 for human leukemia cells; assay type: functional
# Procedure, shortened: (§2)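 GI50 for each cell line came from NCI panel testing over a 5-log dose range, with 5-fluorouracil tested alongside as the reference drug. The index relates the 5-fluorouracil GI50 to the compound GI50 within each tumour subpanel.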
# Melanoma cell = assay: Potency index, ratio of 5-fluorouracil GI50 to compound GI50 for human melanoma cells; assay type: functional; procedure, shortened: as §2
# [4] = Growth inhibition of human prostate cancer cells after 48 hrs by SRB assay; assay type: functional; settings: Cancer cell lines
# Procedure, shortened: (§3)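 Follow-up NCI panel testing over a 5-log dose range for each cell line. GI50, TGI and LC50 were monitored, with 5-fluorouracil run as the positive control. Values are grouped by tumour subpanel.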
# [5] = Growth inhibition of human RPMI8226 cells at 10 uM after 48 hrs by SRB assay relative to control; assay type: functional; settings: RPMI-8226, 48 h, read-out: GI; procedure, shortened: as §1
# [6] = Growth inhibition of human PC3 cells at 10 uM after 48 hrs by SRB assay relative to control; assay type: functional; settings: PC-3, 48 h, read-out: GI; procedure, shortened: as §1
# [7] = Growth inhibition of human IGROV1 cells at 10 uM after 48 hrs by SRB assay relative to control; assay type: functional; settings: IGROV-1, 48 h, read-out: GI; procedure, shortened: as §1
# [8] = Growth inhibition of human MDA-MB-435 cells at 10 uM after 48 hrs by SRB assay relative to control; assay type: functional; settings: MDA-MB-435, 48 h, read-out: GI; procedure, shortened: as §1
# Cancer cell lines [9] = assay: Potency index, ratio of 5-fluorouracil GI50 to compound GI50 for human colon cancer cells; assay type: functional; procedure, shortened: as §2
# [10] = Growth inhibition of human SR cells at 10 uM after 48 hrs by SRB assay relative to control; assay type: functional; settings: read-out: GI
# Procedure, shortened: (§4)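 Primary screen across the full NCI 60 human tumour cell line panel, which covers nine tumour subpanels. A single dose of 10 μM was applied to each line, and growth was recorded for each cell line.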
# [11] = Growth inhibition of human M14 cells at 10 uM after 48 hrs by SRB assay relative to control; assay type: functional; settings: M14, 48 h, read-out: GI; procedure, shortened: as §1
# [12] = Growth inhibition of human HCC2998 cells at 10 uM after 48 hrs by SRB assay relative to control; assay type: functional; settings: HCC 2998, 48 h, read-out: GI; procedure, shortened: as §1
# [13] = Growth inhibition of human SW620 cells at 10 uM after 48 hrs by SRB assay relative to control; assay type: functional; settings: SW-620, 48 h, read-out: GI; procedure, shortened: as §4
# [14] = Growth inhibition of human SF295 cells at 10 uM after 48 hrs by SRB assay relative to control; assay type: functional; settings: SF-295, 48 h, read-out: GI; procedure, shortened: as §1
# Dihydrofolate reductase = biological target: T1, Dihydrofolate reductase (Bos taurus, UniProt P00376); assay: Inhibition of bovine liver DHFR preincubated for 2 mins followed by addition of FH2 as substrate and NADPH
# T1 sequence (P00376 whole entry): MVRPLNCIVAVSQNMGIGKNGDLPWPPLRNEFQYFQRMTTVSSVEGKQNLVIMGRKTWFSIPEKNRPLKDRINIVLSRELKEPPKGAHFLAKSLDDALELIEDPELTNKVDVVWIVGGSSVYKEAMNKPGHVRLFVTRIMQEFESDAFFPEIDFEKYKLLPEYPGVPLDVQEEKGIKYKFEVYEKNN
# [15] = Growth inhibition of human KM12 cells at 10 uM after 48 hrs by SRB assay relative to control; assay type: functional; settings: KM12, 48 h, read-out: GI; procedure, shortened: as §1
# Cancer cell lines [16] = assay: Potency index, ratio of 5-fluorouracil GI50 to compound GI50 for human CNS cancer cells; assay type: functional; procedure, shortened: as §2
# [17] = Growth inhibition of human OVCAR4 cells at 10 uM after 48 hrs by SRB assay relative to control; assay type: functional; settings: OVCAR-4, 48 h, read-out: GI; procedure, shortened: as §1
# [18] = Growth inhibition of human A498 cells at 10 uM after 48 hrs by SRB assay relative to control; assay type: functional; settings: A498, 48 h, read-out: GI; procedure, shortened: as §1
# [19] = Growth inhibition of human leukemia cells after 48 hrs by SRB assay; assay type: functional; settings: Leukemia cell; procedure, shortened: as §3
# [20] = Growth inhibition of human UACC257 cells at 10 uM after 48 hrs by SRB assay relative to control; assay type: functional; settings: UACC-257, 48 h, read-out: GI; procedure, shortened: as §4
# [21] = Growth inhibition of human NCI-322M cells at 10 uM after 48 hrs by SRB assay relative to control; assay type: functional; settings: read-out: GI; procedure, shortened: as §1
# Cancer cell lines [22] = assay: Potency index, ratio of 5-fluorouracil GI50 to compound GI50 for human breast cancer cells; assay type: functional; procedure, shortened: as §2
# [23] = Growth inhibition of human SK-MEL-5 cells at 10 uM after 48 hrs by SRB assay relative to control; assay type: functional; settings: SK-MEL-5, 48 h, read-out: GI; procedure, shortened: as §4
# [24] = Growth inhibition of human ACHN cells at 10 uM after 48 hrs by SRB assay relative to control; assay type: functional; settings: read-out: GI; procedure, shortened: as §1
# [25] = Growth inhibition of human SKOV3 cells at 10 uM after 48 hrs by SRB assay relative to control; assay type: functional; settings: SK-OV-3, 48 h, read-out: GI; procedure, shortened: as §4
# [26] = Growth inhibition of human SF268 cells at 10 uM after 48 hrs by SRB assay relative to control; assay type: functional; settings: SF-268, 48 h, read-out: GI; procedure, shortened: as §1
# Cancer cell lines [27] = assay: Potency index, ratio of 5-fluorouracil GI50 to compound GI50 for human ovarian cancer cells; assay type: functional; procedure, shortened: as §2
# [28] = Growth inhibition of human MCF7 cells at 10 uM after 48 hrs by SRB assay relative to control; assay type: functional; settings: MCF7, 48 h, read-out: GI; procedure, shortened: as §1
compound,measurement,setting,value
COc1cc(CSc2nc3ccc(Cl)cc3c(=O)n2Cc2ccccc2)cc(OC)c1OC,inhibition of growth at 10 µM,[1],61.2%
same,GI50,[2],4.2 µM
same,"LC50 (lethal concentration, 50% net cell kill)",[2],81.8 µM
same,TGI,[2],49.8 µM
same,inhibition of growth at 10 µM,[3],75.1%
same,RatioGI50,Leukemia cell,2 - 10
same,RatioGI50,Melanoma cell,2 - 10
same,GI50,[4],4 µM
same,LC50 (concentration killing 50% of cells),[4],> 100 µM
same,TGI,[4],> 100 µM
same,inhibition of growth at 10 µM,[5],31.3%
same,inhibition of growth at 10 µM,[6],44.9%
same,inhibition of growth at 10 µM,[7],64.7%
same,inhibition of growth at 10 µM,[8],98.2%
same,RatioGI50,Cancer cell lines [9],2 - 10
same,inhibition of growth at 10 µM,[10],76.9%
same,inhibition of growth at 10 µM,[11],64.7%
same,inhibition of growth at 10 µM,[12],50%
same,inhibition of growth at 10 µM,[13],71.4%
same,inhibition of growth at 10 µM,[14],71.1%
same,IC50,Dihydrofolate reductase,4 µM
same,inhibition of growth at 10 µM,[15],76.4%
same,RatioGI50,Cancer cell lines [16],2 - 10
same,inhibition of growth at 10 µM,[17],48%
same,inhibition of growth at 10 µM,[18],76%
same,GI50,[19],3 µM
same,TGI,[19],87.9 µM
same,CC50,[19]; read-out: LC50 (the source's name),> 100 µM
same,inhibition of growth at 10 µM,[20],53.5%
same,inhibition of growth at 10 µM,[21],52.5%
same,RatioGI50,Cancer cell lines [22],2 - 10
same,inhibition of growth at 10 µM,[23],74.4%
same,inhibition of growth at 10 µM,[24],59.7%
same,inhibition of growth at 10 µM,[25],75.7%
same,inhibition of growth at 10 µM,[26],59.1%
same,RatioGI50,Cancer cell lines [27],2 - 10
same,inhibition of growth at 10 µM,[28],85.7%
